# In the library only some 1.9% were active in any assay of this set; here they are far more common.
# ABHD5-PLIN5 inh: ABHD5-PLIN5 interaction inhibitors, primary screen, cell lysate, split luciferase complementation, luminescence. Split G. princeps luciferase complementation, 4 h. 360,000 compounds, 0.78% hits. inhibition, % at 4 µM. Perilipin-5 (Homo sapiens) + 1-acylglycerol-3-phosphate O-acyltransferase ABHD5 (Homo …;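 active means inhibition above the mean inhibition across every tested compound plus 3 SD, cut at about 22% in these data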;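 further: 0% = DMSO only wells and the 100% control is not disclosed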
# NadD inh: inhibitors of S. aureus NadD, primary screen, biochemical, colorimetric, uHTS | Nicotinate-nucleotide adenylyltransferase NadD (Staphylococcus aureus N315) | inhibition, % at 20 µM | 360,000 compounds, 0.78% hits | purified NadD enzyme, colorimetric absorbance read-out; in the data active means inhibition above about 26%
# Rin1-Abl PPI inh: inhibitors of Rin1-Abl protein binding, primary screen, biochemical, TR-FRET; Tyrosine-protein kinase ABL1 (Homo sapiens) + Ras and Rab interactor 1 (Homo sapiens), …; inhibition, % at 7.35 µM; 360,000 compounds, 0.4% hits; in the data active means inhibition above about 5%, passing the limit was not always enough
# Xi reactivation: activators of inactive X chromosome reactivation, primary screen, imaging, XiGFP fibroblasts, GFP high-content imaging, set 2; XiGFP mouse fibroblasts, % GFP-positive cells imaging, 3 d; cells co-treated with 5-aza-dC sensitizer; scaled so ellipticine positive control = 100%; 360,000 compounds, 0.055% hits; activation, % at 7.58 µM; AID 743238, 2013;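 active means mean normalized replicate activation at least 10% and every replicate at or above 10%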;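 further: 0% = median of on-plate neutral control wells and 100% = ellipticine 6 µM median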
#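 assay system = SV40-immortalized XiGFP fibroblast cells, line 68-5-11 | buffer or medium = DMEM plus 5-aza-dC sensitizer | doses = single-point pinned compound dosing | times = 3-day compound exposure, then 15 min fixation at room temperature | benchmarks = positive control ellipticine, 6 µM final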
# Rpn11 inh: Rpn11 (PSMD14) deubiquitinase inhibitors, primary screen, biochemical, fluorescence polarization, uHTS; 26S proteasome non-ATPase regulatory subunit 14 (Homo sapiens), O00487; human 26S proteasome, Ub4-pepOG fluorescence polarization; 20S core pre-blocked with epoxomicin; inhibition, % at 20 µM; 360,000 compounds, 0.59% hits; AID 588493, 2011;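 active means inhibition at 20 µM, scaled to each plate's controls, above about 33%, limit read from the data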
# Rpn11 confirm: Rpn11 (PSMD14) deubiquitinase inhibitors, confirmation, biochemical, fluorescence polarization, single concentration | 1,900 compounds, 29% hits | AID 602318, 2012 | shares compounds with Rpn11 inh | purified human 26S proteasome, Ub4-pepOG fluorescence polarization; proteasome pretreated with epoxomicin | inhibition, % at 20 µM
# MMP-2 inh: MMP-2 enzyme inhibition, confirmation, counter-screen for RPN11 inhibitor project, biochemical, fluorescence, single concentration | shares compounds with Rpn11 inh | 1,900 compounds, 4% hits | inhibition, % at 20 µM | recombinant MMP-2, FRET peptide cleavage fluorescence;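 further: human MMP-2 activated beforehand with APMA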
# Thrombin inh: bovine thrombin protease inhibition, confirmation, counter-screen for Rpn11 inhibitor project, biochemical, fluorescence polarization, single concentration; inhibition, % at 20 µM; bovine thrombin cleavage of Ub4-pepOG; 1,900 compounds, 13% hits; AID 602333, 2012; shares compounds with Rpn11 inh;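 active means mean inhibition at least 40% at 20 µM, or signal 3 deviations below plate average, so some actives read negative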;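 further: plate controls were thrombin with DMSO for no effect and buffer wells lacking thrombin for full effect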
# Target sequence (P00735 whole entry, looked up): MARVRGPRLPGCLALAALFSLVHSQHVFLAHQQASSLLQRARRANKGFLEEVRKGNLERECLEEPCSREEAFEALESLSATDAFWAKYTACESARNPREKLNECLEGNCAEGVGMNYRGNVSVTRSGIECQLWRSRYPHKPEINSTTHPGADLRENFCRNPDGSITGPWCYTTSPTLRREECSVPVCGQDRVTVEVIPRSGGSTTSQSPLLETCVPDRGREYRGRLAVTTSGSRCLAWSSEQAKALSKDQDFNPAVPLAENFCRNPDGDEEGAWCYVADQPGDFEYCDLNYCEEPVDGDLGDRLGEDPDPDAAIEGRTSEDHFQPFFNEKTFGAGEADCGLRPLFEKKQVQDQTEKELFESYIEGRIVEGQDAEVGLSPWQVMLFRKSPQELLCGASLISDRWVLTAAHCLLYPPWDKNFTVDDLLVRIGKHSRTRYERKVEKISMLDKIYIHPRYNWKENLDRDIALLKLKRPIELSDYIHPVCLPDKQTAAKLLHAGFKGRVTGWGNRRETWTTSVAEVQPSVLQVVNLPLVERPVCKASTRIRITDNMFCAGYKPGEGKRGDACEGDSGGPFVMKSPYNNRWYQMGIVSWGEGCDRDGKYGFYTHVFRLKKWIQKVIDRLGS
# NadD inh conf: inhibitors of S. aureus NadD, confirmation, biochemical, colorimetric, single concentration | AID 624309, 2012 | purified S. aureus NadD, colorimetric enzyme assay | shares compounds with NadD inh | 2,000 compounds, 13% hits | inhibition, % at 20 µM; in the data active means inhibition mostly above about 42%, no sharp cut-off; inactive means mostly below about 42%
# * hit, by the source's call; nt = no result shown; + = active, no number. Unless noted, no stated cut-off is given here; in the data, active means inhibition above about 40%; inactive means the rest.
SMILES,ABHD5-PLIN5 inh,NadD inh,Rin1-Abl PPI inh,Xi reactivation,Rpn11 inh,Rpn11 confirm,MMP-2 inh,Thrombin inh,NadD inh conf
Cc1ccnc(NS(=O)(=O)c2ccc(NC(=O)c3cc(-c4ccc(Br)cc4)nc4ccccc34)cc2)n1,-1,74*,-5,0,38*,18,10,8,46*
O=C(Nc1cccc2nsnc12)c1ccc(-c2cccc(Cl)c2)o1,14,45*,-2,nt,72*,21,6,10,5
O=[N+]([O-])c1ccc(N/N=C/c2sc(N3CCOCC3)nc2-c2ccccc2)c(S(=O)(=O)Nc2ccccc2Cl)c1,-4,75*,-1,0,69*,55*,-2,46*,6
Cc1ccc2[nH]c(=O)c(CN(CCc3ccccc3)C(c3nnnn3Cc3ccco3)C(C)C)cc2c1 (stereo not drawn),9,54*,1,0,57*,24,9,2,56*
COc1ccc2c3c(n(C)c2c1)[C@H](CO)N(C(=O)c1cnccn1)CC31CN(C(=O)c2ccncc2)C1,nt,nt,nt,0,nt,nt,nt,nt,nt
COc1ccc(C(C(=O)Nc2c(C)cccc2C)n2c(=O)c(-c3ccccc3)nc3ccccc32)cc1 (stereo not drawn),-4,nt,nt,0,nt,nt,nt,nt,nt
COCCn1c(SCc2nc3scc(-c4ccc(Cl)cc4)c3c(=O)[nH]2)nnc1-c1cccc(C)c1,3,33*,2,0,50*,24,-9,4,26
Oc1ccc2c(c1)OCC1(O)Cc3cc(O)c(O)cc3C21 (stereo not drawn),9,3,5,nt,-72,nt,nt,nt,nt
CN1CCc2c(sc(/N=C/c3c[nH]c4ccccc34)c2C(N)=O)C1,-4,51*,-5,0,114*,3,-25,4,-13
Cc1cc(C)c2nc(NNC(=O)c3cc(=O)c4ccccc4o3)sc2c1,-1,59*,-1,0,47*,34,-18,9,62*
O=C(Nc1cccc(N=Cc2cc(Cl)cc(Br)c2O)c1)c1ccco1,3,20,2,0,10,nt,nt,nt,nt
CCOC(=O)c1sc2nc3c(SCCC#N)cc(C(=O)c4cc(F)ccc4O)cn3c(=O)c2c1C,3,33*,-1,0,45*,25,5,16,-8
O=[N+]([O-])c1ccc(O)c(/C=N/NC(=S)Nc2ccc(Cl)cc2Cl)c1,-2,4,-6,0,7,nt,nt,nt,nt
O=C(CCc1nnc2ccc(NCc3ccco3)nn12)Nc1ccccn1,12,3,3,0,-2,nt,nt,nt,nt
Nc1nc(-c2cc(O)ccc2[N+](=O)[O-])cc(-c2ccccc2)c1[N+](=O)[O-],1,53*,0,0,40*,43*,-21,15,8
O=C(Cn1c2ccccc2c(=O)c2ccccc21)N/N=C/c1cc([N+](=O)[O-])ccc1N1CCCCCC1,0,50*,0,nt,+,19,8,12,3
CCOc1ccc(N2C(=O)/C(=C\c3ccc(O)c(OC)c3)S(=O)(=O)C2c2cccc([N+](=O)[O-])c2)cc1 (stereo not drawn),6,43*,-2,0,57*,14,5,-1,62*
Cc1ccc(CNC(=O)c2ccc(N3CCC4(CC3)CC(c3cccc(Br)c3)=NO4)c(NC(=O)c3cccc(C)c3)c2)cc1,2,36*,1,0,42*,7,-1,9,1
C[C@@H]1CN([C@@H](C)CO)C(=O)c2cc(NC(=O)Nc3ccc(F)cc3)ccc2O[C@@H]1CN(C)CC1CCCCC1,nt,nt,nt,0,nt,nt,nt,nt,nt
CC(=O)c1sc2nc(-c3cccs3)ccc2c1N,-10,19,-1,nt,6,nt,nt,nt,nt
FC(F)Oc1ccc(NC(=S)NNc2ccnc3cc(Cl)ccc23)cc1,-23,32*,1,0,50*,84*,39,+,18
COc1ccc(-c2ccc3c(c2)S(=O)(=O)c2cccc(C(=O)N4CCN(c5c(Cl)cncc5Cl)CC4)c2C3=O)cc1OC,1,44*,-1,0,76*,43*,-13,17,17
CC(C)C[C@H]1CN([C@@H](CC(C)C)CN2CCCC2CN2C(=S)NC[C@@H]2Cc2ccc(O)cc2)C(=S)N1CC1CCCCCC1 (stereo partly drawn),-9,27,-3,0,-1,nt,nt,nt,nt
COc1cc(/C=C/c2ccc3cccc(O)c3n2)c(Br)cc1O,-9,28*,-1,2,39*,12,-21,1,13
COc1ccc2c3c([nH]c2c1)[C@@H](CO)N(C)CC31CN(C(=O)c2ccccn2)C1,nt,nt,nt,0,nt,nt,nt,nt,nt
NCCCC[C@@H]1NC(=O)c2cc([N+](=O)[O-])cc(I)c2SC[C@@H](C(N)=O)NC(=O)[C@H](Cc2ccc(O)cc2)NC1=O,6,42*,4,nt,44*,11,-4,-44,6
COc1ccc(S(=O)(=O)N(C)C[C@@H]2Oc3c(NC(=O)Nc4ccccc4)cccc3C(=O)N([C@H](C)CO)C[C@@H]2C)cc1,nt,nt,nt,0,nt,nt,nt,nt,nt
COc1cc(/C=C(\C#N)c2nc(-c3cc4ccccc4oc3=O)cs2)ccc1O,-1,50*,-5,0,72*,19,36,-40,-6
O=C(/C=C/c1cccs1)Nc1cccc(NC(=O)/C=C/c2cccs2)n1,6,32*,5,0,45*,56*,18,41*,33

# Screening data deposited in PubChem BioAssay by several laboratories.
